Data on 1 compound can be found in ChEMBL document CHEMBL2331234, “Novel analgesic/anti-inflammatory agents: 1,5-diarylpyrrole nitrooxyalkyl ethers and related compounds as cyclooxygenase-2 inhibiting nitric oxide donors” (J Med Chem, 2013).

Assay [1] deals with Rattus norvegicus. In words: Antiinflammatory activity in Sprague-Dawley/Wistar rat assessed as decrease in carrageenan-induced hyperalgesia at 20 mg/kg, po administered 4 hrs after carrageenan-challenge measured after 30 mins (reference value: 34.8 +/- 3.0 g). The format is functional.
The subject of the next assay is Aorta. Put plainly: Vasorelaxant activity in Wistar rat endothelium-removed thoracic aortic rings assessed as reduction of KCl-induced vasoconstriction at 0.001 uM to 10 uM treated after KCl-challenge in presence of guanylate cyclase inhibitor 1H-[1,2,4]-oxadiazolo[4,3-a]quinoxalin-1-one. The class given is functional, tissue-based. The gist of the method:
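Endothelium-denuded aortic rings from male Wistar rats (250-350 g) were preincubated with ODQ 1 µM. Rings were contracted with KCl 30 mM, then given 3-fold increasing concentrations from 1 nM to 10 µM. Emax is the % relaxation of KCl tone. pIC50 was calculated when efficacy reached 50%, from 6-10 experiments.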

The test system of a further assay is J774. Put plainly: Selectivity index, ratio of IC50 for COX1 in mouse J774 cells […]. The class given is cell-based.
For assay [2], the target named is Prostaglandin G/H synthase 1 (Homo sapiens, UniProt P23219). In words: Inhibition of COX1 in human whole blood assessed as reduction in TXB2 generation. The gist of the method:
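Clotting assay in whole blood from three healthy volunteers with no NSAID for 2 weeks. Compounds in DMSO were added at 0.1-300 µM final. Blood clotted in glass tubes at 37 °C for 1 h. Serum TXB2 was measured by RIA as a reflection of platelet COX-1 activity driven by endogenous thrombin.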

Assay [3] deals with Rattus norvegicus. Put plainly: Antiinflammatory activity in Sprague-Dawley/Wistar osteoarthritis model rat assessed as decrease in monoiodoacetate-induced hyperalgesia at 20 mg/kg, po bid for 14 days administered from day of monoiodoacetate-challenge […] post by paw pressure test (reference value: 32.6 +/- 2.9 g). The class given is functional.
For assay [4], the system named is Rattus norvegicus. Put plainly: Antiinflammatory activity in Sprague-Dawley/Wistar rat assessed as decrease in carrageenan-induced hyperalgesia at 10 mg/kg, po administered 4 hrs after carrageenan-challenge measured after 120 mins (reference value: 31.4 +/- 3.7 g). The format is functional.
In assay [5] the test system is Rattus norvegicus. Put plainly: Antiinflammatory activity in Sprague-Dawley/Wistar rat assessed as decrease in carrageenan-induced hyperalgesia at 10 mg/kg, po administered 4 hrs after carrageenan-challenge measured after 30 mins (reference value: 34.8 +/- 3.0 g). The format is functional.

Calls of active or inactive are those of the source. The rule behind the calls is not given here.

Chain of Prostaglandin G/H synthase 1 (P23219 whole entry): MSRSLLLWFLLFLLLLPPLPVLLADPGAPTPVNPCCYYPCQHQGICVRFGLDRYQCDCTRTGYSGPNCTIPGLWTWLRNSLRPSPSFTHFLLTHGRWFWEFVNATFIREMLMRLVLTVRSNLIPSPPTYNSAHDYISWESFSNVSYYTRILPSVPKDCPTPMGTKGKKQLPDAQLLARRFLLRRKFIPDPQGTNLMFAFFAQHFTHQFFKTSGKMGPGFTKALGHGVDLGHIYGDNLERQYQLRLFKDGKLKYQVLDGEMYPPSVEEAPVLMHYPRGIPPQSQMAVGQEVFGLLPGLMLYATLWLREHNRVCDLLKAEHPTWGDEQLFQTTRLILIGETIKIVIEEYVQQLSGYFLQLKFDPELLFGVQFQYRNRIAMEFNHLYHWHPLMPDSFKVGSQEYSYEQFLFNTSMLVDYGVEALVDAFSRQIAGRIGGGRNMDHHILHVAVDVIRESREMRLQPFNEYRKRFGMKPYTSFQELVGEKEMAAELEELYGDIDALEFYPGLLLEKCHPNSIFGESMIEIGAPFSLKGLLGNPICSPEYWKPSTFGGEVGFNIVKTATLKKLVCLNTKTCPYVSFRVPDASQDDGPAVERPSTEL

The IC50 is the point on the concentration scale where inhibition reaches its midpoint. By IC80 is commonly meant the concentration needed for an effect of 80%. Turning to `Cc1c(CCOCCO[N+](=O)[O-])cc(-c2ccc(S(C)(=O)=O)cc2)n1-c1ccc(F)cc1`, the Activity with Rattus norvegicus [1] was 56.8 g; in the assay with Rattus norvegicus [3], 43.5 g; in the assay with Rattus norvegicus [4], 48.3 g; in the assay with Rattus norvegicus [5] it was 55.1 g. For the same compound, in the assay on Aorta, the outcome was inactive. Besides, the Ratio IC50 in the assay with J774 was above 714. The IC50 in assay [2] worked out at 31.2 µM. Moreover, the IC80 in assay [2] was 63.3 µM. The inhibition result in assay [2] was “Dose-dependent effect”.
